Compounds with a hit are over-represented: about 1.1% of the library has one in this group of screens.
NR2E3 ag-1: inhibitors of NR2E3-RetCOR corepressor binding, primary screen, NR2E3 agonist project, biochemical, TR-FRET, GST-NR2E3, biotin-RetCOR; 1536-well; 320,000 compounds, 0.12% hits; Photoreceptor-specific nuclear receptor (Homo sapiens), Q9Y5X4; AID 2300, 2010; inhibition of corepressor binding, % at 4.78 µM;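 active = percent inhibition above the cutoff of mean plus 3 SD of all tested compounds, set per screening campaign, cut at about 20% in these data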;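 note: 0% = DMSO wells and 100% = biotin wells as full block of FRET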
Target sequence (Q9Y5X4 whole entry, looked up): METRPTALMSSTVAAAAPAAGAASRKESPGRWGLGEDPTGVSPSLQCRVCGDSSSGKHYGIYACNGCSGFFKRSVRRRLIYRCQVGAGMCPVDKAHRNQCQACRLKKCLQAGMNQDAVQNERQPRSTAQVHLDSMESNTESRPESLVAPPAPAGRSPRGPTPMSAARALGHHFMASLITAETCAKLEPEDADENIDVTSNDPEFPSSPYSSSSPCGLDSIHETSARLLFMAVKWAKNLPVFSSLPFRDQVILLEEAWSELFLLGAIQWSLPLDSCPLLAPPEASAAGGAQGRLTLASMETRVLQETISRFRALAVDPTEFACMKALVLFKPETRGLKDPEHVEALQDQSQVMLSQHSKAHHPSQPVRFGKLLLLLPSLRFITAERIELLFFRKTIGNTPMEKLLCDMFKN
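Format: 1536-well format; test system: GST-NR2E3 and biotin-RetCOR proteins; read-out basis: percent inhibition of TR-FRET ratio; timing: 5 h incubation at 4 °C; detection: time-resolved FRET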
core dimer inh: inhibitors of HCV core protein dimerization, primary screen, biochemical, TR-FRET, high-throughput | TR-FRET GST/Flag-core106 dimerization, 1536-well | inhibition, % at 5 µM | 300,000 compounds, 0.33% hits;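 active = inhibition above the mean of all tested compounds plus 3 SD, set per screening campaign, cut at about 45% in these data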
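Assay system: GST-tagged and Flag-tagged HCV core protein residues 1-106 / Times: compound-protein-antibody incubation 4 h at 22.5 °C / Signal: time-resolved FRET, ex 340 nm, em 617 and 671 nm / Evaluation: % inhibition based on acceptor/donor emission ratio / Benchmarks: wells lacking GST-core106 and wells with excess unlabelled core106 / Repeats: singlicate, one well per compound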
NR2E3 ag-2: NR2E3 agonists in two-hybrid cells, primary screen, cell-based, luminescence, CHO-S, Gal4-NCOR/VP16-NR2E3. 360,000 compounds, 0.35% hits. AID 602229, 2012. inhibition of corepressor binding, % at 3.98 µM. luciferase;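 active = inhibition above the mean of all tested compounds plus 3 SD, cut at about 70% in these data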;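 note: 0% = DMSO with NR2E3 transfected cells and 100% = cells lacking NR2E3 construct; higher means lower luciferase signal from less NR2E3 corepressor binding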
Vif imaging: HIV Vif self-association inhibitors, primary screen, imaging, HEK293T, single point; HEK293T cells, Vif self-association by quenched fluorescence, 24 h; inhibition, % at 7.49 µM; 340,000 compounds, 0.35% hits; AID 602346, 2012; in the data active = inhibition above about 50%, passing the limit was not always enough
MT1-MMP act inh: blockers of MT1-MMP proenzyme processing, primary screen, HT1080 RFP-PRO-GFP cells, GFP/RFP fluorescence | Matrix metalloproteinase-14 (Homo sapiens), P50281 | GFP/RFP ratio fluorescence, overnight; percent of plate control window, DMSO zero | GFP/RFP ratio change, % at 20 µM | 360,000 compounds, 0.061% hits | AID 651647, 2012;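 active = GFP/RFP ratio change of at least 30% with cell ATP level not reduced by more than half and red fluorescence within 50% of control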
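Material – HT1080 RFP-PRO-GFP cells · Control set – DMSO wells and RFP-L50D-GFP cells · Incubation – overnight cell settling, then overnight compound exposure, 37 °C, 5% CO2 · Compound dosing – single-point 20 µM compound, 1% DMSO · Read-out – GFP/RFP fluorescence ratio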
DAGLB inhibitor: DAGLB lipase inhibitors, primary screen, biochemical, fluorescence, HTS. 340,000 compounds, 0.059% hits. HEK293T DAGLB membrane lysate, EnzChek fluorogenic substrate. AID 504411, 2011. inhibition, % at 5.17 µM; in the data active = inhibition above about 34%;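 note: 0% = enzyme with vehicle and 100% = wells lacking enzyme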
* marks the source's active call; other numbers are inactive results; . = no result given.

SMILES	NR2E3 ag-1	core dimer inh	NR2E3 ag-2	Vif imaging	MT1-MMP act inh	DAGLB inhibitor
O=C(COC(=O)C1CCCCC1C(=O)N1CCc2ccccc21)NCc1ccco1 (stereo unspecified)	2	83*	-1	-3	1	4
N#CC1=C(c2ccccc2)/C(=C/c2ccccc2)OC1=O	1	14	-21	2	11	11
Cc1ccccc1NS(=O)(=O)c1cccc2nsnc12	-1	2	-31	-3	4	2
CCOc1ccc(-c2cc(C)n3nc(C(N)=O)cc3n2)cc1	1	50*	1	-3	-4	0
O=C1NC(c2cccs2)Nc2sc3c(c21)CCCC3 (stereo unspecified)	0	0	-88	3	-2	2
CC1(C)Oc2c(ccc(O)c2CN2CCOCC2)C2=C1CCCC2	.	.	-7	-1	-1	0
NS(=O)(=O)c1ccc2c(c1)C1C=CCC1C(C1CC=CCC1)N2 (stereo unspecified)	0	65*	-22	1	-16	9
COc1ccc(Cc2nnc(NC(=O)CSc3ccc(C)cc3)s2)cc1OC	-1	7	1	-2	-1	1
O=C(Nc1cc(Cl)ccc1Cl)c1ccc(-c2ccccc2)cc1	-7	-1	-51	-1	-1	-4
OCCN1CCN(c2nc(-c3ccccc3)nc3c2oc2ccccc23)CC1	-1	-9	-16	66*	-11	-1
COc1c(C=O)c2c(c(OC)c1OC)-c1ccc(OC)c(=O)cc1C(NC(C)=O)CC2 (stereo unspecified)	.	.	20	90*	31	-4
CCOC(=O)c1csc(-c2csc(CCNC(=O)c3ccccc3)n2)n1	.	.	14	51*	4	0
O=S(=O)(NCC1CCN(Cc2ccccc2)CC1)c1ccccc1C(F)(F)F	1	-14	-25	14	1	0
O=C(OCc1cc(=O)n2c(n1)sc1ccccc12)c1ccc(O)cc1	-3	50*	-45	-2	0	-3
COc1ccccc1OC(C)C(=O)Nc1nc(-c2ccc(S(=O)(=O)N3CCOCC3)cc2)cs1 (stereo unspecified)	0	11	11	-12	0	-8
O=C(Nc1ccccc1Cl)c1cc(C2CCCCN2C(=O)c2cccs2)on1 (stereo unspecified)	.	.	-8	-8	-4	.
O=C(Nc1ccccc1Cl)OC1CCCCC1	-4	1	-24	-3	0	-8
O=C(O)COc1ccc(C(NC(=O)c2c(F)cccc2F)NC(=O)c2c(F)cccc2F)cc1	0	-5	-1	3	2	-3
CN(CC(=O)Nc1ccc(Cl)cc1)C(=O)CNC(=O)c1ccc(Br)o1	3	1	-8	-9	1	1
COC(=O)C1SCC2C(=O)N(Cc3ccc(F)cc3)CC(=O)N21 (stereo unspecified)	0	-4	-2	-10	1	0
Cc1ccc(NS(=O)(=O)c2ccc(NC(=O)c3ccc(-c4ccccc4)cc3)cc2)c(C)c1	1	46*	-12	.	-1	13
CC(C)Oc1ccc2ccccc2c1CNC[C@H]1O[C@@H](n2cnc(C(N)=O)n2)[C@H](O)[C@@H]1O	.	.	-3	.	3	-3
CC1CCCN(S(=O)(=O)c2ccc(C(=O)NC(C)c3ccccc3)cc2)C1 (stereo unspecified)	.	.	1	.	0	-3
CN(CC(=O)O/N=C(\N)c1ccc([N+](=O)[O-])cc1)S(=O)(=O)c1ccc2ccccc2c1	-1	2	2	59*	0	-6
O=C1S/C(=C\C=C\c2ccco2)C(=O)N1c1ccc(O)cc1	0	51*	-73	-4	-1	-4
SMILES	NR2E3 ag-1	core dimer inh	NR2E3 ag-2	Vif imaging	MT1-MMP act inh	DAGLB inhibitor
Cc1ccc(C2CC(c3cccs3)=NN2C(=O)CSc2nc(=O)n3ccc(C)cc3n2)cc1 (stereo unspecified)	1	61*	-12	4	-5	2
c1ccc(OCc2nnc3sc(C4COc5ccccc5O4)nn23)cc1 (stereo unspecified)	4	51*	-20	-3	1	3
CCOC(=O)C1=C(C)NC(C)=C(C(=O)OCC)C1C(=O)OCC(=O)NCCc1ccc(S(N)(=O)=O)cc1	0	-1	-5	14	-2	-5
Cc1c(C(=O)OCC2CCCO2)[nH]c2c1C(=O)CC(c1ccco1)C2 (stereo unspecified)	0	86*	-132	-9	0	-1
Cc1c(NS(=O)(=O)c2cc(C(=O)N(C)Cc3ccccc3)ccc2Cl)c(=O)n(-c2ccccc2)n1C	.	.	-12	3	0	-1
Cc1onc(-c2ccccc2Cl)c1C(=O)NCc1ccco1	5	57*	-10	-1	-5	-1
O=C(/C=C/c1ccc(Br)o1)OCc1nc2ccsc2c(=O)[nH]1	2	75*	-9	7	-2	3
COc1ccc(CNC(=O)Cc2nn(C)c(=O)c3ccccc23)cc1	-4	-4	102*	1	-2	-1
CCN(C(=O)CSc1nnc(Nc2cccc(C)c2C)s1)C1CCS(=O)(=O)C1 (stereo unspecified)	0	-5	9	56*	4	1
Cc1ccc(S(=O)(=O)NC(=O)C2(C)CCN2C(=O)COc2ccc(Cl)cc2)nc1 (stereo unspecified)	.	.	11	7	0	.
NC(=O)c1nsc(C(=O)N(Cc2cccnc2)C(C(=O)NCc2ccc(F)cc2)c2ccc(O)cc2)c1N (stereo unspecified)	-1	-6	-17	51*	0	3
Cc1ncoc1C(=O)NC1CCCc2c1cnn2-c1ccc(C(C)(C)C)cc1 (stereo unspecified)	.	.	96*	-30	3	1
O=[N+]([O-])c1ccc(Cl)c2c1C1C=CCC1C(c1ccccn1)N2 (stereo unspecified)	2	58*	-19	1	3	10
CCc1nccn1CCC(=O)NC1CC(C)(C)Cc2c1cnn2-c1cccc(F)c1 (stereo unspecified)	0	8	-3	.	0	1

Source: PubChem (several laboratories)
